In ChEMBL document CHEMBL1250442, “Inhibiting gene expression at transcription start sites in chromosomal DNA with antigene RNAs” (Nat Chem Biol, 2005):
Calls of active or inactive are those of the source. No cut-off for these calls is given here.

What was measured:
T47D [1] = test: Inhibition of PR-B mRNA gene expression in human T47D cells at 100 nM by syber green assay; format: functional
Method in brief: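 T47D cells in RPMI-1640 with 10% FBS, NEAA, insulin, 37 °C, 5% CO2. Plated two days before transfection without antibiotics. Oligofectamine-mediated duplex RNA transfection at 100 nM final, medium changed at 24 h, harvest five days post-transfection. Total RNA extracted with TRIzol. hPR mRNA quantified by SYBR Green qPCR: 50 °C 2 min, 95 °C 10 min, then 40 cycles of 95 °C 15 s / 60 °C 1 min.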

T47D [2] = test: Inhibition of PR-A gene expression in human T47D cells at 25 nM by syber green assay in presence of 10 nM estradiol; format: functional, cell-based
T47D [3] = test: Inhibition of PR-B gene expression in human T47D cells at 25 nM by syber green assay; format: functional
Method in brief: (§1)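 T47D cells plated at 80,000/well without antibiotics two days before Oligofectamine transfection with agRNA duplex (25 or 100 nM final); medium changed at 24 h, harvest day 5 unless stated otherwise. TRIzol total RNA; PR mRNA by real-time PCR with SYBR Green: 50 °C 2 min, 95 °C 10 min, 40 cycles 95 °C 15 s/60 °C 1 min.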

T47D [4] = test: Inhibition of PR-B gene expression in human T47D cells at 25 nM by syber green assay in presence of 10 nM estradiol; format: functional, cell-based
T47D [5] = test: Inhibition of PR-A gene expression in human T47D cells at 25 nM by syber green assay; format: functional; method in brief: as §1
T47D [6] = test: Inhibition of PR-A mRNA gene expression in human T47D cells at 100 nM by syber green assay; format: functional; method in brief: as §1

Structure (SMILES)	inhibition at 0.1 µM (T47D [1]) [%]	inhibition (T47D [2])	inhibition at 0.025 µM (T47D [3]) [%]	inhibition (T47D [4])	inhibition at 0.025 µM (T47D [5]) [%]	inhibition at 0.1 µM (T47D [6]) [%]
Cc1cn(CC(=O)N(CCNC(=O)CN(CCNC(=O)CN(CCNC(=O)CN(CCNC(=O)CN(CCNC(=O)CN(CCNC(=O)CN(CCNC(=O)CN(CCNC(=O)CN(CCNC(=O)CN(CCNC(=O)CN(CCNC(=O)CN(CCNC(=O)CN(CCNC(=O)CN(CCNC(=O)CN(CCNC(=O)CN(CCNC(=O)CN(CCNC(=O)CN(CCNC(=O)CN(CCNC(=O)CN(CCNC(=O)CN(CCNC(=O)CN)C(=O)Cn2ccc(N)nc2=O)C(=O)Cn2ccc(=O)[nH]c2=O)C(=O)Cn2cnc3c(=O)[nH]c(N)nc32)C(=O)Cn2cnc3c(=O)[nH]c(N)nc32)C(=O)Cn2ccc(N)nc2=O)C(=O)Cn2ccc(N)nc2=O)C(=O)Cn2cnc3c(N)ncnc32)C(=O)Cn2cnc3c(=O)[nH]c(N)nc32)C(=O)Cn2ccc(=O)[nH]c2=O)C(=O)Cn2ccc(N)nc2=O)C(=O)Cn2ccc(N)nc2=O)C(=O)Cn2cnc3c(N)ncnc32)C(=O)Cn2ccc(N)nc2=O)C(=O)Cn2cnc3c(N)ncnc32)C(=O)Cn2cnc3c(=O)[nH]c(N)nc32)C(=O)Cn2ccc(N)nc2=O)C(=O)Cn2ccc(=O)[nH]c2=O)C(=O)Cn2cnc3c(=O)[nH]c(N)nc32)C(=O)Cn2ccc(=O)[nH]c2=O)C(=O)Cn2cc(C)c(=O)[nH]c2=O)CC(=O)O)c(=O)[nH]c1=O	71	Active	< 20	Active	< 20	26
Cc1cn(CC(=O)N(CCNC(=O)CN(CCNC(=O)CN(CCNC(=O)CN(CCNC(=O)CN(CCNC(=O)CN(CCNC(=O)CN(CCNC(=O)CN(CCNC(=O)CN(CCNC(=O)CN(CCNC(=O)CN(CCNC(=O)CN(CCNC(=O)CN(CCNC(=O)CN(CCNC(=O)CN(CCNC(=O)CN(CCNC(=O)CN(CCNC(=O)CN(CCNC(=O)CN(CCNC(=O)CN(CCNC(=O)CN(CCNC(=O)CN)C(=O)Cn2ccc(=O)[nH]c2=O)C(=O)Cn2ccc(N)nc2=O)C(=O)Cn2ccc(=O)[nH]c2=O)C(=O)Cn2cnc3c(=O)[nH]c(N)nc32)C(=O)Cn2cnc3c(=O)[nH]c(N)nc32)C(=O)Cn2ccc(N)nc2=O)C(=O)Cn2ccc(N)nc2=O)C(=O)Cn2cnc3c(N)ncnc32)C(=O)Cn2cnc3c(=O)[nH]c(N)nc32)C(=O)Cn2ccc(=O)[nH]c2=O)C(=O)Cn2ccc(N)nc2=O)C(=O)Cn2ccc(N)nc2=O)C(=O)Cn2cnc3c(N)ncnc32)C(=O)Cn2ccc(N)nc2=O)C(=O)Cn2cnc3c(N)ncnc32)C(=O)Cn2cnc3c(=O)[nH]c(N)nc32)C(=O)Cn2ccc(N)nc2=O)C(=O)Cn2ccc(=O)[nH]c2=O)C(=O)Cn2cnc3c(=O)[nH]c(N)nc32)C(=O)Cn2cc(C)c(=O)[nH]c2=O)CC(=O)O)c(=O)[nH]c1=O	100	Active	50	Active	38	97
Cc1cn(CC(=O)N(CCNC(=O)CN(CCNC(=O)CN(CCNC(=O)CN(CCNC(=O)CN(CCNC(=O)CN(CCNC(=O)CN(CCNC(=O)CN(CCNC(=O)CN(CCNC(=O)CN(CCNC(=O)CN(CCNC(=O)CN(CCNC(=O)CN(CCNC(=O)CN(CCNC(=O)CN(CCNC(=O)CN(CCNC(=O)CN(CCNC(=O)CN(CCNC(=O)CN(CCNC(=O)CN(CCNC(=O)CN(CCNC(=O)CN)C(=O)Cn2cnc3c(=O)[nH]c(N)nc32)C(=O)Cn2ccc(=O)[nH]c2=O)C(=O)Cn2ccc(N)nc2=O)C(=O)Cn2ccc(=O)[nH]c2=O)C(=O)Cn2cnc3c(=O)[nH]c(N)nc32)C(=O)Cn2cnc3c(=O)[nH]c(N)nc32)C(=O)Cn2ccc(N)nc2=O)C(=O)Cn2ccc(N)nc2=O)C(=O)Cn2cnc3c(N)ncnc32)C(=O)Cn2cnc3c(=O)[nH]c(N)nc32)C(=O)Cn2ccc(=O)[nH]c2=O)C(=O)Cn2ccc(N)nc2=O)C(=O)Cn2ccc(N)nc2=O)C(=O)Cn2cnc3c(N)ncnc32)C(=O)Cn2ccc(N)nc2=O)C(=O)Cn2cnc3c(N)ncnc32)C(=O)Cn2cnc3c(=O)[nH]c(N)nc32)C(=O)Cn2ccc(N)nc2=O)C(=O)Cn2ccc(=O)[nH]c2=O)C(=O)Cn2cc(C)c(=O)[nH]c2=O)CC(=O)O)c(=O)[nH]c1=O	88	Active	73	Active	67	67
Cc1cn(CC(=O)N(CCNC(=O)CN(CCNC(=O)CN(CCNC(=O)CN(CCNC(=O)CN(CCNC(=O)CN(CCNC(=O)CN(CCNC(=O)CN(CCNC(=O)CN(CCNC(=O)CN(CCNC(=O)CN(CCNC(=O)CN(CCNC(=O)CN(CCNC(=O)CN(CCNC(=O)CN(CCNC(=O)CN(CCNC(=O)CN(CCNC(=O)CN(CCNC(=O)CN(CCNC(=O)CN(CCNC(=O)CN)C(=O)Cn2cnc3c(=O)[nH]c(N)nc32)C(=O)Cn2cnc3c(=O)[nH]c(N)nc32)C(=O)Cn2ccc(N)nc2=O)C(=O)Cn2cnc3c(=O)[nH]c(N)nc32)C(=O)Cn2ccc(=O)[nH]c2=O)C(=O)Cn2ccc(=O)[nH]c2=O)C(=O)Cn2cnc3c(=O)[nH]c(N)nc32)C(=O)Cn2ccc(=O)[nH]c2=O)C(=O)Cn2ccc(=O)[nH]c2=O)C(=O)Cn2cnc3c(N)ncnc32)C(=O)Cn2cnc3c(=O)[nH]c(N)nc32)C(=O)Cn2cnc3c(N)ncnc32)C(=O)Cn2cnc3c(N)ncnc32)C(=O)Cn2cnc3c(N)ncnc32)C(=O)Cn2cnc3c(=O)[nH]c(N)nc32)C(=O)Cn2ccc(N)nc2=O)C(=O)Cn2ccc(=O)[nH]c2=O)C(=O)Cn2cnc3c(=O)[nH]c(N)nc32)C(=O)Cn2ccc(=O)[nH]c2=O)CC(=O)NCCN(CC(=O)NCC(=O)O)C(=O)Cn2cc(C)c(=O)[nH]c2=O)c(=O)[nH]c1=O	< 20	Active	< 20	Active	< 20	< 20
Cc1cn(CC(=O)N(CCNC(=O)CN(CCNC(=O)CN(CCNC(=O)CN(CCNC(=O)CN(CCNC(=O)CN(CCNC(=O)CN(CCNC(=O)CN(CCNC(=O)CN(CCNC(=O)CN(CCNC(=O)CN(CCNC(=O)CN(CCNC(=O)CN(CCNC(=O)CN(CCNC(=O)CN(CCNC(=O)CN(CCNC(=O)CN(CCNC(=O)CN(CCNC(=O)CN(CCNC(=O)CN(CCNC(=O)CN)C(=O)Cn2cnc3c(N)ncnc32)C(=O)Cn2cnc3c(=O)[nH]c(N)nc32)C(=O)Cn2cnc3c(=O)[nH]c(N)nc32)C(=O)Cn2ccc(N)nc2=O)C(=O)Cn2cnc3c(=O)[nH]c(N)nc32)C(=O)Cn2ccc(=O)[nH]c2=O)C(=O)Cn2ccc(=O)[nH]c2=O)C(=O)Cn2cnc3c(=O)[nH]c(N)nc32)C(=O)Cn2ccc(=O)[nH]c2=O)C(=O)Cn2ccc(=O)[nH]c2=O)C(=O)Cn2cnc3c(N)ncnc32)C(=O)Cn2cnc3c(=O)[nH]c(N)nc32)C(=O)Cn2cnc3c(N)ncnc32)C(=O)Cn2cnc3c(N)ncnc32)C(=O)Cn2cnc3c(N)ncnc32)C(=O)Cn2cnc3c(=O)[nH]c(N)nc32)C(=O)Cn2ccc(N)nc2=O)C(=O)Cn2ccc(=O)[nH]c2=O)C(=O)Cn2cnc3c(=O)[nH]c(N)nc32)CC(=O)NCCN(CC(=O)NCC(=O)O)C(=O)Cn2cc(C)c(=O)[nH]c2=O)c(=O)[nH]c1=O	99	Active	73	Active	57	80
Cc1cn(CC(=O)N(CCNC(=O)CN(CCNC(=O)CN(CCNC(=O)CN(CCNC(=O)CN(CCNC(=O)CN(CCNC(=O)CN(CCNC(=O)CN(CCNC(=O)CN(CCNC(=O)CN(CCNC(=O)CN(CCNC(=O)CN(CCNC(=O)CN(CCNC(=O)CN(CCNC(=O)CN(CCNC(=O)CN(CCNC(=O)CN(CCNC(=O)CN(CCNC(=O)CN(CCNC(=O)CN(CCNC(=O)CN)C(=O)Cn2cnc3c(N)ncnc32)C(=O)Cn2cnc3c(=O)[nH]c(N)nc32)C(=O)Cn2ccc(N)nc2=O)C(=O)Cn2ccc(=O)[nH]c2=O)C(=O)Cn2cnc3c(=O)[nH]c(N)nc32)C(=O)Cn2ccc(=O)[nH]c2=O)C(=O)Cn2ccc(N)nc2=O)C(=O)Cn2ccc(=O)[nH]c2=O)C(=O)Cn2cnc3c(=O)[nH]c(N)nc32)C(=O)Cn2cnc3c(=O)[nH]c(N)nc32)C(=O)Cn2ccc(N)nc2=O)C(=O)Cn2ccc(N)nc2=O)C(=O)Cn2cnc3c(N)ncnc32)C(=O)Cn2cnc3c(=O)[nH]c(N)nc32)C(=O)Cn2ccc(=O)[nH]c2=O)C(=O)Cn2ccc(N)nc2=O)C(=O)Cn2ccc(N)nc2=O)C(=O)Cn2cnc3c(N)ncnc32)C(=O)Cn2ccc(N)nc2=O)CC(=O)NCCN(CC(=O)NCC(=O)O)C(=O)Cn2cc(C)c(=O)[nH]c2=O)c(=O)[nH]c1=O	87	Active	40	Active	34	63
